Here are results for two molecules from PMC12642897 (Journal of Enzyme Inhibition and Medicinal Chemistry, 2025).

One assay addresses α-glucosidase (Saccharomyces cerevisiae, UniProt P53341). The assay can be described thus: α-Glucosidase enzyme kinetic analysis. Conditions: Lineweaver–Burk plot. Type of assay: biochemical. The essentials: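 Yeast (S. cerevisiae) α-glucosidase in phosphate buffer, pH 6.8. p-NPG at 0.625, 1.25 and 2.5 mM was crossed with four concentrations of each test compound (sets of 7–40, 20–80 or 2–12 µM). Incubated 10 min at 37 °C, stopped with 0.2 M Na₂CO₃, read at 405 nm. Lineweaver–Burk plots assign inhibition mode.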

Assay [1] has as its target T1, PTP1B (Homo sapiens, UniProt P18031).
T1 sequence (P18031 1-435): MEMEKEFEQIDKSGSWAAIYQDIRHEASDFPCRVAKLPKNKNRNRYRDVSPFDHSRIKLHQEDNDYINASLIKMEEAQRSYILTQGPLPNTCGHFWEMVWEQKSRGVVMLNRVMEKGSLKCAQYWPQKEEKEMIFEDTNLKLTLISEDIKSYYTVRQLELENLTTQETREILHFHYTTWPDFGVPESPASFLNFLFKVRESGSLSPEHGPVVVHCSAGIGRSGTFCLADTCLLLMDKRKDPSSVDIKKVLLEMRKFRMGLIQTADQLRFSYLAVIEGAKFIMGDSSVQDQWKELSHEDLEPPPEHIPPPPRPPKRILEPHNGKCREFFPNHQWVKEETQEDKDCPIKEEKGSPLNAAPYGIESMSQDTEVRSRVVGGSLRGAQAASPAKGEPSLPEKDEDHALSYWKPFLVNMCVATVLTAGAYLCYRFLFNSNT
In words: PTP1B inhibition assay. The format is biochemical. Conditions: PTP1B IC50, isolated compounds and positive control; tested 1 to 100 µM.

Assay [2] concerns the target α-glucosidase enzyme from Saccharomyces cerevisiae (Saccharomyces cerevisiae, UniProt P53341). In words: α-Glucosidase inhibition assay. The format is biochemical.
The target of assay [3] is T1, PTP1B. In words: PTP1B enzyme kinetic analysis. Type of assay: biochemical. The note with it: for Ki: PTP1B Ki value, secondary plot. The essentials: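 Human recombinant PTP1B in 50 mM citrate buffer (pH 6.0) with 0.1 M NaCl, 1 mM EDTA and 1 mM DTT. Test compound at 2, 4, 10 and 12 µM was crossed with p-NPP at 0.5, 1 and 2 mM. Enzyme plus inhibitor preincubated 10 min at 37 °C, then substrate added for 20 min at 37 °C. NaOH stop, A405. Lineweaver–Burk for mode; secondary plots for Kic/Kiu.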

Another assay concerns the target rat sucrase. The note with it: read-out: IC50 against rat sucrase; ref 44 (Barber's review); cited from earlier work.
The next assay deals with rat maltase. Conditions: read-out: IC50 against rat maltase; ref 44 (Barber's review); cited from earlier work.

α-glucosidase enzyme from Saccharomyces cerevisiae, sequence (P53341 whole entry): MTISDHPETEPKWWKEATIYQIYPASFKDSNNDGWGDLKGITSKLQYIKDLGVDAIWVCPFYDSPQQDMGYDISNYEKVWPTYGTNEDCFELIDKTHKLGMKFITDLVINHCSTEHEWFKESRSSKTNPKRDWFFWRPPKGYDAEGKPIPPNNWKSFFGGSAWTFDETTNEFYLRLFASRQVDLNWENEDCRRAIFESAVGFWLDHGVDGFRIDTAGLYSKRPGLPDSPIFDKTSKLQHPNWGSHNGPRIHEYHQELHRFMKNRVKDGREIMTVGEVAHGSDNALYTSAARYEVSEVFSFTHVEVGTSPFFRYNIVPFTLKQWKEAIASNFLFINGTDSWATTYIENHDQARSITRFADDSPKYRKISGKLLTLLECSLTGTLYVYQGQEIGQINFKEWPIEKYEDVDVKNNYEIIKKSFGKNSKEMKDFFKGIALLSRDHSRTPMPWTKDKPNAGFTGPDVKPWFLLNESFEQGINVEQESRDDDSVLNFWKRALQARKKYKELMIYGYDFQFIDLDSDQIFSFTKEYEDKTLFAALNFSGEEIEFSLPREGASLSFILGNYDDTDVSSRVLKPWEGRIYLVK
α-glucosidase, sequence (P53341 whole entry): as above

By IC50 is commonly meant the concentration that inhibits the measured activity by half. The term Ki denotes a measure of affinity in units of concentration, obtained from inhibition or displacement. `O=c1oc(-c2ccc(O)c(O)c2)cc2cccc(O)c12` [Compound 12, Thunberginol A]: the “α-glucosidase Inhibition type” value at α-glucosidase is reported as “Uncompetitive”. Also, the IC50 turned out to be 8 ± 1.1 µM against PTP1B [1] and 3.4 ± 0.2 µM in assay [2]. Also, the “α-glucosidase potency relative to acarbose” value in assay [2] (ratio of IC50 values) is “over 70 times”. For the same molecule, the “PTP1B Inhibition type” value at PTP1B [3] (Lineweaver–Burk plot) is reported as “mixed-type”. In addition, the figures for the Ki on PTP1B [3] (Kic) and on PTP1B [3] (Kiu) were 12.2 µM and 5.5 µM, respectively.

Consider `O=c1c(O)c(-c2ccc(O)c(O)c2)oc2cc(O)cc(O)c12` [quercetin], for which the IC50 on rat sucrase is more than 400 µM; at rat maltase, 281 µM.
